The results in this text go back to ChEMBL document CHEMBL1156534, “Hemopressin is an inverse agonist of CB1 cannabinoid receptors” (Proc Natl Acad Sci U S A, 2007).

For assay [1], the target named is Cannabinoid receptor 2 (Homo sapiens) (UniProt P34972). Description: Antagonist activity at CB2 receptor expressed in Neuro 2A cells assessed as blockade of Hu210-mediated increase in number of neurite outgrowth at 10 uM after 16 hrs. It is filed as functional, cell-based. The essentials:
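Neuro 2A cells transfected with Flag-tagged CB1 or CB2 were exposed 16 h in 0.1% FBS medium to 100 nM Hu-210 with or without 10 μM peptide. The percentage of cells extending neurites was scored and normalized to untreated cells (100%). Mean ± SE of triplicate experiments.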

For assay [2], the target named is Cannabinoid receptor 1 (Rattus norvegicus) (UniProt P20272). In words: Antagonist activity at Long-Evans rat striatal membrane CB1 receptor assessed as blockade of Hu210-mediated decrease in adenylate cyclase activity. It counts as functional. In outline:
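Membranes (10 μg) came from striatum (CB1) or spleen (CB2). They were tested in GTPγS-binding or adenylyl cyclase assays with Hu-210 and test ligand (0–1 μM), or with Hu-210 curves with or without 10 μM peptide; a 1 μM single-point combination was also used. Mean ± SE of triplicates.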

Assay [3] addresses T1, Type-1 angiotensin II receptor (Homo sapiens) (UniProt P30556).
T1 sequence (whole entry): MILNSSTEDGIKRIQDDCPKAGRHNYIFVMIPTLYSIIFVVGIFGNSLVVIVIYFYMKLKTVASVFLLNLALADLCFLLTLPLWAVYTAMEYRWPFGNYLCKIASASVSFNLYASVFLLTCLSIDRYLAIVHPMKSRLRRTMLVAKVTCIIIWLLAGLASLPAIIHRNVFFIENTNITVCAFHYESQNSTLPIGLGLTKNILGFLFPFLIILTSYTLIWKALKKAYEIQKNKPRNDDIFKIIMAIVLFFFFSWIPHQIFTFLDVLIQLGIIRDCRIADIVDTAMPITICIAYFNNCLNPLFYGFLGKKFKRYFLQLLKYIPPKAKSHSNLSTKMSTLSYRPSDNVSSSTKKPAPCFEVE
Description: Antagonist activity at AT1 angiotensin receptor expressed in SKNSH cells assessed as blockade of angiotensin 2-induced increase in antibody recognition at 100 nM by ELISA relative to control. It counts as functional, cell-based. Also noted: scale not given: the % may be the effect or the level left. (In an ELISA, binding on a coated surface is turned into a signal by an enzyme label.)

The next assay has as its system Mus musculus. In words: Effect on motor coordination in C57BL/6 mouse at […], ip after 1 hrs. It is filed as functional, organism-based.
Assay [4] deals with Mu-type opioid receptor (Homo sapiens) (UniProt P35372). Description: Antagonist activity at mu opioid receptor expressed in HEK293 cells assessed as blockade of secreted alkaline phosphatase activity at 1 uM after 6 hrs relative to control. It is filed as functional, cell-based. The essentials:
(§1)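 HEK-293 cells transiently co-transfected with pCRE-SeAP and a Flag-tagged receptor, 30,000 cells/well on poly-L-lysine. They were serum-starved 16–18 h, then exposed 6 h in serum-free medium to 10 μM forskolin (omitted for β2) plus the receptor agonist (100 nM), with or without peptide (1 μM). Heat-treated supernatant SeAP was read by CSPD chemiluminescence. Mean ± SEM, n = 6.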

For assay [5], the target named is T2, Alpha-2A adrenergic receptor (Homo sapiens) (UniProt P08913).
T2 sequence (whole entry): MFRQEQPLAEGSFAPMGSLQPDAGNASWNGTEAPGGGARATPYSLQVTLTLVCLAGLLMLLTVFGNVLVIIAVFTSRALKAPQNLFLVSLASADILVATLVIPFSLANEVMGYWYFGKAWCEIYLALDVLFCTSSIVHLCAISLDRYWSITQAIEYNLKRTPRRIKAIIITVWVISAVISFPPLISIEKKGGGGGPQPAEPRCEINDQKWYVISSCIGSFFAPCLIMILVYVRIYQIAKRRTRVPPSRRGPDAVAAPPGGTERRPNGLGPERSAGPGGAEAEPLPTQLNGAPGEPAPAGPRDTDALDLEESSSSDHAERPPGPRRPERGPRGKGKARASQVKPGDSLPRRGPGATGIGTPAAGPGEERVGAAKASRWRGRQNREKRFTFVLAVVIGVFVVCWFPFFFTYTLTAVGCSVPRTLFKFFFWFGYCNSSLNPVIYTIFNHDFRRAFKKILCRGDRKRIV
Description: Antagonist activity at alpha2A adrenergic receptor expressed in HEK293 cells assessed as blockade of clonidine-mediated decrease in secreted alkaline phosphatase activity at 1 uM after 6 hrs relative to control. It counts as functional, cell-based. The essentials:
as §1

Assay [6] concerns the target T1, Type-1 angiotensin II receptor (Homo sapiens). In words: Antagonist activity at AT1 angiotensin receptor expressed in HEK293 cells assessed as blockade of secreted alkaline phosphatase activity at 1 uM after 6 hrs relative to control. It counts as functional, cell-based. The essentials:
as §1

For assay [7], the target named is T2, Alpha-2A adrenergic receptor (Homo sapiens). In words: Antagonist activity at alpha2A adrenergic receptor expressed in HEK293 cells assessed as blockade of secreted alkaline phosphatase activity at 1 uM after 6 hrs relative to control. It is filed as functional, cell-based. In outline:
as §1

Assay [8] concerns the target Mu-type opioid receptor (Homo sapiens) (UniProt P35372). In words: Antagonist activity at mu opioid receptor expressed in HEK293 cells assessed as blockade of DAMGO-mediated decrease in secreted alkaline phosphatase activity at 1 uM after 6 hrs relative to control. It counts as functional, cell-based. The essentials: as §1
In assay [9] the target is Delta-type opioid receptor (Homo sapiens) (UniProt P41143). Description: Antagonist activity at delta opioid receptor expressed in SKNSH cells assessed as blockade of deltorphin 2-induced increase in antibody recognition at 100 nM by ELISA relative to control. It counts as functional, cell-based. Details: scale not given: the % may be the effect or the level left.
Chain of Delta-type opioid receptor (Homo sapiens) (P41143 whole entry): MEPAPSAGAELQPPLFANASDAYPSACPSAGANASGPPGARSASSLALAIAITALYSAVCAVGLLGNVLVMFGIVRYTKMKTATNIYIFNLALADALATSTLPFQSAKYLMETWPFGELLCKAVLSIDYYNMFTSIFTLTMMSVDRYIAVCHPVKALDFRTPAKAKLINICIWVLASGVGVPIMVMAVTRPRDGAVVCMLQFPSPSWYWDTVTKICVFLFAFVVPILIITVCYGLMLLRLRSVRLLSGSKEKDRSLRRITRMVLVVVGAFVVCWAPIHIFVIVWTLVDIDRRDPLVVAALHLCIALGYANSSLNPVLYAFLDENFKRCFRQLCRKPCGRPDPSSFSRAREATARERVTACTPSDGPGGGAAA
The test system of the next assay is Rattus norvegicus. In words: Antihyperalgesic effects in Wistar rat assessed as reduction of carrageenan-induced paw pressure at 100 ug/kg, po after 3 hrs. It counts as functional, organism-based. The essentials:
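Male Wistar rats (200 g) received carrageenan 200 μg/paw intraplantar in saline into the right hind paw. Peptide was given at the same time: intraplantar 10 μg/paw, intrathecal 0.5 or 5 μg/kg, or oral 50 or 100 μg/kg; saline-treated rats served as controls. Paw-pressure withdrawal threshold (force ramp 16 g/s) was read at 0 and 3 h. n = 6–8.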
A general note: In the carrageenan paw model, swelling and tenderness develop within hours.

Assay [10] has as its target T1, Type-1 angiotensin II receptor (Homo sapiens). In words: Antagonist activity at AT1 angiotensin receptor expressed in HEK293 cells assessed as blockade of angiotensin 2-mediated decrease in secreted alkaline phosphatase activity at 1 uM after 6 hrs relative to control. It is filed as functional, cell-based. The essentials:
as §1

The target in assay [11] is Cannabinoid receptor 1 (Homo sapiens) (UniProt P21554). Description: Antagonist activity at CB1 receptor expressed in SKNSH cells at 100 nM by ELISA relative to control. Also noted: scale not given: the % may be the effect or the level left. It is filed as functional, cell-based.
Chain of Cannabinoid receptor 1 (Homo sapiens) (P21554 whole entry): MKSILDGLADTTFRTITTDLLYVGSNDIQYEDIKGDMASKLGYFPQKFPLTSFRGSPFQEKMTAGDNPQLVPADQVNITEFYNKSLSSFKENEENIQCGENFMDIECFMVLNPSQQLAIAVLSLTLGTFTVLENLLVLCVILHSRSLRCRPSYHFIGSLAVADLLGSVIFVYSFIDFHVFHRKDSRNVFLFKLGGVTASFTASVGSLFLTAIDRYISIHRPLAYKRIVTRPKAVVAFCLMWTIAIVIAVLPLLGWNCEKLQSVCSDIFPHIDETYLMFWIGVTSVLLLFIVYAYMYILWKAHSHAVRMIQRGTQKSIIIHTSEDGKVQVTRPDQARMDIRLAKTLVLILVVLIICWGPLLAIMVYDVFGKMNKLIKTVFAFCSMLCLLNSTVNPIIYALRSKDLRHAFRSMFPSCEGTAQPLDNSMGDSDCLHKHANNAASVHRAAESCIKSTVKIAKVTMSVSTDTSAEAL
The target is the same in assay [12]. In words: Antagonist activity at CB1 receptor expressed in Neuro 2A cells assessed as blockade of Hu210-mediated decrease in secreted alkaline phosphatase activity at 1 uM. It is filed as functional, cell-based. The essentials:
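Neuro 2A cells co-expressing pCRE-SeAP and CB1 were serum-starved 16–18 h, then given 10 μM forskolin plus 100 nM Hu-210, with or without 1 μM peptide, for 6 h without serum. Secreted alkaline phosphatase in heat-treated supernatant was measured by CSPD luminescence. Mean ± SEM of sextuplicates, n = 2.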

The target of assay [13] is Beta-2 adrenergic receptor (Homo sapiens) (UniProt P07550). In words: Antagonist activity at beta2 adrenergic receptor expressed in HEK293 cells assessed as blockade of secreted alkaline phosphatase activity at 1 uM after 6 hrs relative to control. It is filed as functional, cell-based. In outline: as §1
Chain of Beta-2 adrenergic receptor (Homo sapiens) (P07550 whole entry, looked up): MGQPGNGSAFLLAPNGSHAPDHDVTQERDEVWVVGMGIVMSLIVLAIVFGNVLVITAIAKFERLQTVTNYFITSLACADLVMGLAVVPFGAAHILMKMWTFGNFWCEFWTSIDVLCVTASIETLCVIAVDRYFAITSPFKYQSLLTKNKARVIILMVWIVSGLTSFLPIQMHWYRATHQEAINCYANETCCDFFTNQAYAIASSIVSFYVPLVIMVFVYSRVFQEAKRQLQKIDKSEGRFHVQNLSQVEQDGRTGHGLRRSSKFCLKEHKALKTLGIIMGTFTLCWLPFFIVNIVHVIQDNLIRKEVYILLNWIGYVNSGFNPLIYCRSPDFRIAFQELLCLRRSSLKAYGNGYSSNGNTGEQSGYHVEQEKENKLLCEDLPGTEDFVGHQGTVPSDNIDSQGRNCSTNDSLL

The source made the active and inactive calls.

Chain of Mu-type opioid receptor (Homo sapiens) (P35372 whole entry): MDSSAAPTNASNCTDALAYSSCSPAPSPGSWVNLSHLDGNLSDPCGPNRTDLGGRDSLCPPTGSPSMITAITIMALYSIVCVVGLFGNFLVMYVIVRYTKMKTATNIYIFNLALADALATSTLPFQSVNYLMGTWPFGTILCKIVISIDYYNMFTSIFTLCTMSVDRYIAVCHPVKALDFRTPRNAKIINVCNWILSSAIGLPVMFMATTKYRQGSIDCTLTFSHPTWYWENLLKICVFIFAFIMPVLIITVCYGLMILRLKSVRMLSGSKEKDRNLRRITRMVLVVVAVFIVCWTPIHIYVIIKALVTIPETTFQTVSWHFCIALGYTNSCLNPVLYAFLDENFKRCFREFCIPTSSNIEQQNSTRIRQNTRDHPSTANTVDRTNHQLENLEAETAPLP
Chain of Cannabinoid receptor 2 (Homo sapiens) (P34972 whole entry): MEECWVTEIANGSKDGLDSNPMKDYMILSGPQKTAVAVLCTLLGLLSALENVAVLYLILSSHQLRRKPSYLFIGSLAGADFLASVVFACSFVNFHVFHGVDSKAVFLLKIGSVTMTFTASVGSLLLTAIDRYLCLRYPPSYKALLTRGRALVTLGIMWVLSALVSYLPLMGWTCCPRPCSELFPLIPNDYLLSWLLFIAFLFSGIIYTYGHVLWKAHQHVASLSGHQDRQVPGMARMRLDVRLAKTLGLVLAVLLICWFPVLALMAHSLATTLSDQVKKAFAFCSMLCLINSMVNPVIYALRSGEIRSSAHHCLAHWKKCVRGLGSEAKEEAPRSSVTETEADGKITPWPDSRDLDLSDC
Chain of Cannabinoid receptor 1 (Rattus norvegicus) (P20272 whole entry): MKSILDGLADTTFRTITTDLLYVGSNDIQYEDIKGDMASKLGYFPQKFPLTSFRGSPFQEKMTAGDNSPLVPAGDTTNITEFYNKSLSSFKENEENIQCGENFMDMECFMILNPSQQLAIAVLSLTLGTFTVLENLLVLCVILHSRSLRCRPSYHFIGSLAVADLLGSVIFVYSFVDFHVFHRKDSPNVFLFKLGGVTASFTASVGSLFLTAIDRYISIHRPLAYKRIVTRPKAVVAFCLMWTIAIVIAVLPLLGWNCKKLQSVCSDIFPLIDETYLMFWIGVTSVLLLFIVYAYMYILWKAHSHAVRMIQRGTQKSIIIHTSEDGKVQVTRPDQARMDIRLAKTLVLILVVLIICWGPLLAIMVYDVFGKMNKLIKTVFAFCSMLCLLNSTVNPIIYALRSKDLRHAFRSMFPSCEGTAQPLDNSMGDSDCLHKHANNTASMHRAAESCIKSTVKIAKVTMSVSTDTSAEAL

In the case of `CC(C)C[C@H](NC(=O)[C@H](Cc1ccccc1)NC(=O)[C@H](CCCCN)NC(=O)[C@H](Cc1ccccc1)NC(=O)[C@H](CC(N)=O)NC(=O)[C@@H](NC(=O)[C@@H]1CCCN1)C(C)C)C(=O)N[C@@H](CO)C(=O)N[C@@H](Cc1cnc[nH]1)C(=O)O` [HEMOPRESSIN], the result (in assay [1]; in the assay on Mus musculus) was inactive. Moreover, the result (in assay [2]; with Rattus norvegicus; in assay [12]) was Active. Further, the Activity in [3] came to 140%; in assay [4] it was 0.98; in assay [5] it was 0.53; in assay [6] it was 0.98; in [7], 0.92; in assay [8], 0.61. In addition, the Activity in [9] was 131%; in assay [10] it was 1.02; in [11], 72%; in assay [13], 0.96.
